Test results as given in ChEMBL document CHEMBL4312006, “A novel chalcone derivative as Nrf2 activator attenuates learning and memory impairment in a scopolamine-induced mouse model” (Eur J Med Chem, 2020).
Where a name gives a salt, the structure may show the parent alone.

Assays:
[1] = molecular target: Keap1/Nrf2 (Homo sapiens, UniProt Q14145+Q16236); experiment: Activation of NRF2 in human U2OS cells co-expressing Keap1 (unknown origin) assessed as induction of NRF2 translocation to nucleus incubated for 6 hrs by beta-galactosidase based chemiluminescent assay; format: cell-based
Outline: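 PathHunter U2OS cells engineered to co-express enzyme donor-tagged NRF2 and nuclear-localized enzyme acceptor; Nrf2 nuclear translocation reconstitutes β-galactosidase. Cells in 96-well plates exposed to a range of compound concentrations for 6 h at room temperature (20–23 °C), then 1 h with detection reagent in the dark; chemiluminescence (RLU) read. EC50 from concentration-response curve, mean ± SEM, triplicate.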

[2] = molecular target: T1, Nuclear factor erythroid 2-related factor 2 (Mus musculus) (UniProt Q60795); experiment: Activation of NRF2 in mouse BV2 cells assessed as upregulation of HO1 at 20 uM by ELISA relative to control; format: cell-based
T1 sequence (whole entry): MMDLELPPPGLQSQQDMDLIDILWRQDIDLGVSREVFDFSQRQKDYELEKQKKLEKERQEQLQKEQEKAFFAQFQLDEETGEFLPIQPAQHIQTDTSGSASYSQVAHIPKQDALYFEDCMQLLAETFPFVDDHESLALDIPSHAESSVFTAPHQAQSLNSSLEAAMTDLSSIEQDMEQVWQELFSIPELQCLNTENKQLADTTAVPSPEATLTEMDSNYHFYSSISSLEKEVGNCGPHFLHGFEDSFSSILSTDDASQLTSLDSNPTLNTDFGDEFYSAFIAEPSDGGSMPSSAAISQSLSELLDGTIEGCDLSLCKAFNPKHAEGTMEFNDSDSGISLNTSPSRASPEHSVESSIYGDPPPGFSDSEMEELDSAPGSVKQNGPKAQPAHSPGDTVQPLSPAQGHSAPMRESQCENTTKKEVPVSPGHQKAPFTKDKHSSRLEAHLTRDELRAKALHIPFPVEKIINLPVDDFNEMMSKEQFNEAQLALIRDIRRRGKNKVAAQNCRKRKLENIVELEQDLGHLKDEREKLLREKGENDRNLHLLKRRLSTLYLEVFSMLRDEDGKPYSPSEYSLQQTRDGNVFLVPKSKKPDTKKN

Sequence of Keap1/Nrf2 (Q16236 whole entry): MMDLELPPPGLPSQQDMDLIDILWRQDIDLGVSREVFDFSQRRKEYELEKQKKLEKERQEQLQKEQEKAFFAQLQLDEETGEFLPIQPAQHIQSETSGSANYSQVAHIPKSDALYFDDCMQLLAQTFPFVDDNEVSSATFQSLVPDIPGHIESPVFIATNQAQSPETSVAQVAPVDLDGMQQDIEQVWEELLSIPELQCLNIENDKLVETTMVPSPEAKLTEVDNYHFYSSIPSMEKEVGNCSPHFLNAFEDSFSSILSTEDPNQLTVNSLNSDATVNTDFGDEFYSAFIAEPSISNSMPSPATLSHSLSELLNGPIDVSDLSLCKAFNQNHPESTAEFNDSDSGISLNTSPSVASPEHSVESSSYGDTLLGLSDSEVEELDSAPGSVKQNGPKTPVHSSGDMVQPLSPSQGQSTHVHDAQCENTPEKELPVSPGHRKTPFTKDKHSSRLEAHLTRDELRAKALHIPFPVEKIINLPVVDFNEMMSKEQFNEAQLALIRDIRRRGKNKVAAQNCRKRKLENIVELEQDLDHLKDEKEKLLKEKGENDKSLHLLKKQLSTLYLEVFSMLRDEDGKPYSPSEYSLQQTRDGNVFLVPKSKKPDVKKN
Sequence of Keap1/Nrf2 (Q14145 whole entry): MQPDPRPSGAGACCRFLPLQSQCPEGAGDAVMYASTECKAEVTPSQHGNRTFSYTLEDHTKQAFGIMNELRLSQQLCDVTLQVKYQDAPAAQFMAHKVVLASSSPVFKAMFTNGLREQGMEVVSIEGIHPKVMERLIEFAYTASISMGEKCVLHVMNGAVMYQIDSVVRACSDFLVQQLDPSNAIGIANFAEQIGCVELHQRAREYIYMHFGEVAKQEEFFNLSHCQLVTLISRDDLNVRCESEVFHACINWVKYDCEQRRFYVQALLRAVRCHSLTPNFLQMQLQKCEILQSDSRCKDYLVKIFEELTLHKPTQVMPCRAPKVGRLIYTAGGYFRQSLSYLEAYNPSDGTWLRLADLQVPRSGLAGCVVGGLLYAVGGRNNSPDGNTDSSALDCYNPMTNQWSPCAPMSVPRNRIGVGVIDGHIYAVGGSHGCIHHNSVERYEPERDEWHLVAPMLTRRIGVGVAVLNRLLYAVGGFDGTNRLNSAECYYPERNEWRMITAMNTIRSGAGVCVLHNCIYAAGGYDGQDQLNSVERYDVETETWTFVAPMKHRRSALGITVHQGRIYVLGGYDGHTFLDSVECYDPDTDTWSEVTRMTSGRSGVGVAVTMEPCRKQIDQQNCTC

SMILES	EC50 [1] [nM]	Activity [2] [%]
COc1ccccc1/C=C/C(=O)c1ccc(OCC(=O)N2CCOCC2)cc1	1770	–
COc1ccccc1/C=C/C(=O)c1ccccc1OCCCN1CCOCC1	5520	146
O=C(/C=C/c1ccccc1C(F)(F)F)c1ccc(OCC(=O)N2CCOCC2)cc1	1060	–
CN1CCN(C(=O)COc2ccc(C(=O)/C=C/c3ccccc3F)cc2)CC1	1540	–
COC(=O)/C=C/C(=O)OC [DIMETHYL FUMARATE]	5110	–
COc1ccccc1/C=C/C(=O)c1ccc(OCC(=O)N2CCN(C)CC2)cc1	1910	–
CN(C)C(=O)COc1ccc(C(=O)/C=C/c2ccccn2)cc1	1100	–
O=C(/C=C/c1ccccn1)c1ccc(OCC(=O)N2CCOCC2)cc1	1230	–
O=C(/C=C/c1ccccc1C(F)(F)F)c1ccc(OCCCN2CCCC2)cc1	> 1000	–
O=C(/C=C/c1ccccc1C(F)(F)F)c1cccc(OCCCN2CCOCC2)c1	2300	–
CN1CCN(C(=O)COc2ccc(C(=O)/C=C/c3ccccc3Cl)cc2)CC1	970	–
CN(C)C(=O)COc1ccc(C(=O)/C=C/c2ccncc2)cc1	1360	–
COc1ccccc1/C=C/C(=O)c1ccc(OCCCN2CCN(C)CC2)cc1	3330	217
CN(C)C(=O)COc1ccc(C(=O)/C=C/c2ccccc2C(F)(F)F)cc1	1120	–
O=C(/C=C/c1ccccc1Cl)c1ccc(OCCCN2CCCC2)cc1	1390	–
CN1CCN(C(=O)COc2ccc(C(=O)/C=C/c3ccccc3)cc2)CC1	1800	–
COc1ccccc1/C=C/C(=O)c1ccc(OCC(=O)N(C)C)cc1	1460	–
CN(C)C(=O)COc1ccc(C(=O)/C=C/c2cccnc2)cc1	1460	–

The remaining lines, values ahead:

EC50 [1] [nM]	Activity [2] [%]	SMILES
1720	< 200	COc1ccccc1/C=C/C(=O)c1cccc(OCCCN2CCOCC2)c1
2060	–	O=C(/C=C/c1cccc(C(F)(F)F)c1)c1ccc(OCCCN2CCOCC2)cc1
2580	–	COc1cccc(/C=C/C(=O)c2ccc(OCCCN3CCOCC3)cc2)c1
990	289	COc1ccccc1/C=C/C(=O)c1ccc(OCCCN2CCCC2)cc1
2430	–	O=C(/C=C/c1ccc(C(F)(F)F)cc1)c1ccc(OCCCN2CCOCC2)cc1
2840	–	O=C(/C=C/c1ccccc1Cl)c1cccc(OCCCN2CCOCC2)c1
1630	345	COc1ccccc1/C=C/C(=O)c1ccc(OCCCN2CCOCC2)cc1
2420	–	O=C(/C=C/c1ccccc1Cl)c1ccc(OCCCN2CCOCC2)cc1
6970	166	COc1ccc(/C=C/C(=O)c2ccc(OCCCN3CCOCC3)cc2)cc1
> 5000	112	O=C(/C=C/c1ccccn1)c1ccc(OCCCN2CCOCC2)cc1
1360	351	O=C(/C=C/c1ccccc1C(F)(F)F)c1ccc(OCCCN2CCOCC2)cc1
> 5000	–	O=C(/C=C/c1cccnc1)c1ccc(OCCCN2CCOCC2)cc1
